Where “and” joins values, the source holds several entries; their conditions need not be identical. Equal entries are not always repeated. One block for each compound: values may come before it.
Key:
[1] = Bioavailability in rat; assay type: ADME, organism-based; settings: in vivo
[2] = Area under curve (AUC) was determine after intravenous dosing at 10 mg/kg; assay type: ADME, organism-based; design: dose 10 mg/kg, route intravenous; settings: in vivo
[3] = Steady state volume of distribution (Vdss) was determined after intravenous dosing at 10 mg/kg in rat; assay type: ADME, organism-based; design: dose 10 mg/kg, route intravenous; settings: in vivo, read-out: Vdss
How it was run: (§1)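 Male Sprague–Dawley rats (250–300 g), femoral artery and vein cannulated under light ether anesthesia; after recovery, 10 mg/kg given via femoral vein. Arterial blood sampled at 0, 1, 5, 15, 30, 60, 90, 120, 180, 240 min, collected into heparinized tubes, deproteinized with 2 volumes methanol, centrifuged; supernatant analyzed by HPLC (0.1% TFA/acetonitrile 81:19).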

[4] = Half life of compound was determined after intravenous dosing at 10 mg/kg in rat; assay type: ADME, organism-based; design: dose 10 mg/kg, route intravenous; settings: in vivo; how it was run: as §1
[5] = Clearance value was determined after intravenous dosing at 10 mg/kg in rat; assay type: ADME, organism-based; design: dose 10 mg/kg, route intravenous; settings: in vivo; how it was run: as §1
[6] = target: Prothrombin (Homo sapiens, UniProt P00734); test: In vitro inhibition constant (Ki) against human thrombin
[7] = system: Canis lupus familiaris; test: Bioavailability of compound (F %) was evaluated at 5 mg/kg in dog; assay type: functional, organism-based
[8] = system: Primates; test: Bioavailability of compound(F %) was evaluated at mg/kg in Monkey; assay type: functional, organism-based
[9] = Area under curve (AUC) was determine after intravenous dosing at 2 mg/kg in monkey; assay type: functional, organism-based; design: dose 2 mg/kg
[10] = Area under curve (AUC) was determine after postoral dosing at 5 mg/kg in dog; assay type: functional, organism-based; design: dose 5 mg/kg
[11] = Area under curve (AUC) was determined after intravenous dosing at 10 mg/kg in rat; assay type: ADME, organism-based; design: dose 10 mg/kg, route intravenous; settings: in vivo; how it was run: as §1
[12] = Time of maximum plasma concentration of compound in monkey at 5 mg/kg was determined; assay type: functional, organism-based; design: dose 5 mg/kg
[13] = Steady state volume of distribution (Vdss) was evaluated at 2 mg/kg after intravenous dosing in monkey; assay type: functional, organism-based; design: dose 2 mg/kg
[14] = Steady state volume of distribution (Vdss) was evaluated at 2.5 mg/kg after intravenous dosing; assay type: functional, organism-based; design: dose 2.5 mg/kg
[15] = Half life of compound (t 1/2) was evaluated at 2 mg/kg after intravenous dosing in monkey; assay type: functional, organism-based; design: dose 2 mg/kg
[16] = Half life of compound (t 1/2) was evaluated at 2.5 mg/kg after intravenous dosing; assay type: functional, organism-based; design: dose 2.5 mg/kg
[17] = Half life of compound (t 1/2) was evaluated at 20 mg/kg after postoral dosing in monkey; assay type: functional, organism-based; design: dose 20 mg/kg
[18] = Half life of compound (t 1/2) was evaluated at 5 mg/kg after postoral dosing; assay type: functional, organism-based; design: dose 5 mg/kg
[19] = Clearance was determined after intravenous dosing at 2 mg/kg in monkey; assay type: functional, organism-based; design: dose 2 mg/kg
[20] = Maximal plasma concentration in dogs after 5 mg/kg oral dose; assay type: ADME, organism-based, Canis lupus familiaris; design: dose 5 mg/kg, route oral; settings: dog
[21] = In vitro metabolic stability was determined using liver S9 fraction from dog at initial concentration of 20 uM; assay type: ADME, Canis lupus familiaris; settings: read-out: Recovery
How it was run: (§2)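 Liver S9 (9000g supernatant of homogenate in Tris-acetate pH 7.4, KCl, EDTA) from rat, dog, monkey (pooled, n = 2) or human (n = 2); 20 µM final compound with NADPH generating system and S9 6.72 mg/mL in 100 mM phosphate pH 7.4, 37 °C. Samples methanol-deproteinized, HPLC; recovery after 30 min reported; no-NADPH control.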

[22] = (§3) In vitro metabolic stability was determined using liver S9 fraction from human at initial concentration of 20 uM; assay type: ADME; settings: liver S9 fraction, read-out: Recovery; how it was run: as §2
[23] = organism: Homo sapiens; test: as §3; assay type: ADME; settings: 20 µM; how it was run: as §2
[24] = target: Coagulation factor X (Homo sapiens, UniProt P00742); test: In vitro inhibition constant (Ki) against human Coagulation factor X was determined
Chain of Coagulation factor X (P00742 41-179 limits assumed): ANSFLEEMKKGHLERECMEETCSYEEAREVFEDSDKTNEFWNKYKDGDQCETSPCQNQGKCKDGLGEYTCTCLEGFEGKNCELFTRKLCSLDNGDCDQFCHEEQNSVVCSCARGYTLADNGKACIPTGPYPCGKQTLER
Chain of Coagulation factor X (P00742 235-488 limits assumed): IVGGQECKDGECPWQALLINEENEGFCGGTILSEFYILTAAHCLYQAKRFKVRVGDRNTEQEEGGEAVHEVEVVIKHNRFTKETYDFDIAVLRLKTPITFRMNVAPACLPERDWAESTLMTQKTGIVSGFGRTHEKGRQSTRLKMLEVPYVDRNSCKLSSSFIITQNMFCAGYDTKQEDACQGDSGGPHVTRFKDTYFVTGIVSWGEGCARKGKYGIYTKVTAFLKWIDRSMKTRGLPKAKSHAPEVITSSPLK

[25] = target: Plasminogen (Homo sapiens, UniProt P00747); test: In vitro inhibition constant (Ki) against human plasmin was determined
Chain of Plasminogen (P00747 97-580 limits assumed): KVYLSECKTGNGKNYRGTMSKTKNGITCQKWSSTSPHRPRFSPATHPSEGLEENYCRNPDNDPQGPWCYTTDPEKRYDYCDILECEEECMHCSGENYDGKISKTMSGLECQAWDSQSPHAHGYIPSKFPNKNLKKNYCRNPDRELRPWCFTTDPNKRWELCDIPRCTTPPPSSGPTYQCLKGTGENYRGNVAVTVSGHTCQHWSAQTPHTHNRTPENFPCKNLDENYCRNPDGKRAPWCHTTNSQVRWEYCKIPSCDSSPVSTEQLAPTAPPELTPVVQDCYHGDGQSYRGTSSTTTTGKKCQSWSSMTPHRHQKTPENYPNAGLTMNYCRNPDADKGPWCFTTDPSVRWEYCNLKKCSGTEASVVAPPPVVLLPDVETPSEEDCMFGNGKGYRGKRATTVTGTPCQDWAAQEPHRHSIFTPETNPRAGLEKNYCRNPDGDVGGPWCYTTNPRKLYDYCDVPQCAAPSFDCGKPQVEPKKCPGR
Chain of Plasminogen (P00747 581-810 limits assumed): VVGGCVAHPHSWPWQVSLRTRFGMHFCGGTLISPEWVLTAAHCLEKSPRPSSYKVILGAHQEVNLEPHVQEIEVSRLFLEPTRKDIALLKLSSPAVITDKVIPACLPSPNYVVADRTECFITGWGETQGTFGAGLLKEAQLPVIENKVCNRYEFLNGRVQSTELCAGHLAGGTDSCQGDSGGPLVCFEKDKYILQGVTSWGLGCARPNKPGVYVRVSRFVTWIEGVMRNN

[26] = system: Rattus norvegicus; test: In vivo inhibition of thrombus formation in thromboplastin-induced deep vein thrombosis (DVT) rat model after iv bolus dosing at 1 mg/kg; assay type: functional
[27] = organism: Rattus norvegicus; test: In vitro concentration of inhibitor to double the activated partial thromboplastin time was evaluated in rat; assay type: functional
How it was run: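 Rat plasma mixed with inhibitor and an equal volume of aPTT reagent (Platelin LS), incubated 5 min at 37 °C, then 100 μL of 25 mM CaCl2 added. Clotting time read on an automatic coagulometer. Value taken as the inhibitor concentration that doubles aPTT.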

[28] = system: Rattus norvegicus; test: Ex vivo activated clotting time was measured in rat plasma at 1 mg/kg; assay type: functional
[29] = organism: Rattus norvegicus; test: Ex vivo concentration of inhibitor to double the activated clotting time was measured in rat plasma; assay type: functional
[30] = target: Tissue-type plasminogen activator (Homo sapiens, UniProt P00750); test: In vitro inhibition constant (Ki) against human Tissue type plasminogen activator was determined
Chain of Tissue-type plasminogen activator (P00750 whole entry): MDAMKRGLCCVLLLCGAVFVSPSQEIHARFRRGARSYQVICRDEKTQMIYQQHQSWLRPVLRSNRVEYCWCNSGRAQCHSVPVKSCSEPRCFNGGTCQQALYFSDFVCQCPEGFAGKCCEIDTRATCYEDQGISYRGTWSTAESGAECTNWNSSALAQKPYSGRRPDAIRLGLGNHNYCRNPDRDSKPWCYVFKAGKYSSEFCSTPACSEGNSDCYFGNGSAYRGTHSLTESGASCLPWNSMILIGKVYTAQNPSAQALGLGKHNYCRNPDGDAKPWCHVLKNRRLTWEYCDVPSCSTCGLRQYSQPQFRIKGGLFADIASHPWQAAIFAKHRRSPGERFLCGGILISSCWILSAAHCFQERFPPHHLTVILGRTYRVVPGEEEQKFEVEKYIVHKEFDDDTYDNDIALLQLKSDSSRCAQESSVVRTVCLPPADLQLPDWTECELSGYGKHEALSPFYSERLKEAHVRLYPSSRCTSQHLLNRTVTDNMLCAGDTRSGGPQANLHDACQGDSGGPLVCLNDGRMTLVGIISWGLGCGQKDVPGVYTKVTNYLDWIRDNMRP

[31] = target: Trypsin (Homo sapiens, UniProt P07477+P07478+P35030); test: In vitro inhibition constant (Ki) against human trypsin was determined; assay type: protein assay
[32] = target: T1, Serine protease 1 (Bos taurus, UniProt P00760); test: In vitro inhibition constant (Ki) against […] trypsin was determined
T1 sequence (P00760 whole entry): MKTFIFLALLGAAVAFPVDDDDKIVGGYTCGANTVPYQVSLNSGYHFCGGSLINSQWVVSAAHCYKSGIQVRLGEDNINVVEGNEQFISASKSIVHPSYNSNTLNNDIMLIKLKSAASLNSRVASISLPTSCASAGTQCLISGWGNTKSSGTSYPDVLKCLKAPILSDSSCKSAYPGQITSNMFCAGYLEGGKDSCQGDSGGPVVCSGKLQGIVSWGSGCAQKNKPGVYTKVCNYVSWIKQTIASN

[33] = Selectivity of compound was determined between thrombin and human plasmin
[34] = target: Thrombin & trypsin (Homo sapiens) (UniProt P00734+P07477+P07478+P35030); test: Selectivity of compound was determined between thrombin and human trypsin; assay type: protein assay
[35] = Selectivity of compound was determined between thrombian and human t-PA
[36] = target: Thrombin and coagulation factor X (Homo sapiens) (UniProt P00734+P00742); test: Selectivity of compound was determined between thrombin and human factor Xa; assay type: protein assay
Chain of Thrombin and coagulation factor X (Homo sapiens) (P00742 whole entry, looked up, other chains not shown): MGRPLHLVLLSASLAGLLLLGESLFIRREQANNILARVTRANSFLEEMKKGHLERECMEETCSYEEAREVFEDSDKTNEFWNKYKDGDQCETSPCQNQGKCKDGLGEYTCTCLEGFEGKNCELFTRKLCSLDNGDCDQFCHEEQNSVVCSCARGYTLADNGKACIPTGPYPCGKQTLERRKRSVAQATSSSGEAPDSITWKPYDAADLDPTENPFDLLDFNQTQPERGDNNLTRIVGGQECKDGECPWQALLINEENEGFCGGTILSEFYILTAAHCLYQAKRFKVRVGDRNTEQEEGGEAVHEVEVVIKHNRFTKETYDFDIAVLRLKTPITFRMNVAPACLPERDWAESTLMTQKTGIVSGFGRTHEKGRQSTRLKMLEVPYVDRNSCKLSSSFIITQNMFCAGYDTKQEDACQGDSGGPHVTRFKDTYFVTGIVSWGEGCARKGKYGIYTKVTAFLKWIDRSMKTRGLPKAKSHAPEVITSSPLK

[37] = In vitro metabolic stability was determined using liver S9 fraction from monkey at initial concentration of 20 uM; assay type: ADME, subcellular; settings: simiiformes, read-out: Recovery; how it was run: as §2
[38] = Clearance value was determined after intravenous dosing at 2.5 mg/kg; assay type: functional, organism-based; design: dose 2.5 mg/kg
[39] = organism: Homo sapiens
[40] = Maximal plasma concentration in monkeys after 20 mg/kg oral dose; settings: cynomolgus monkey
[41] = system: thrombin (Homo sapiens) & trypsin (Bos taurus); test: Selectivity of compound was determined between thrombin and bovine trypsin
[42] = Area under curve (AUC) was determine after oral dosing at 20 mg/kg in monkey
[43] = system: Canis lupus familiaris; test: Area under curve (AUC) was determine after intravenous dosing at 2.5 mg/kg in dog

bioavailability [1]: 21%
AUC [2]: 29100 ng·h/mL
Vd [3]: 0.189 L/kg
half-life [4]: 50 min
clearance [5]: 6 mL/min/kg
Ki [6]: 0.64 nM
SMILES: N=C(N)c1csc(CNC(=O)[C@@H]2CCCN2C(=O)[C@H](NCC(=O)O)C(c2ccccc2)c2ccccc2)n1

SMILES: N=C(N)c1ccc(CNC(=O)[C@@H]2CCCN2C(=O)[C@H](NCC(=O)O)C(c2ccccc2)c2ccccc2)s1
bioavailability [7]: 42%
bioavailability [1]: 43%
bioavailability [8]: 15%
AUC [9]: 3420 ng·h/mL
AUC [10]: 6050 ng·h/mL
AUC [11]: 17600 ng·h/mL
Tmax [12]: 30 min and 90 min
Vd [3]: 0.258 L/kg
Vdss [13]: 0.23 L/kg
Vdss [14]: 0.223 L/kg
T1/2 [15]: 23 min
T1/2 [16]: 54 min
T1/2 [17]: 58 min
T1/2 [18]: 68 min
half-life [4]: 47 min
clearance [5]: 9.6 mL/min/kg
CL (mL.min-1.kg-1) [19]: 9.8
Cmax [20]: 3800 ng/mL
remaining at 20 µM [21]: 99%
remaining at 20 µM [22]: 95%
Recovery [23]: 95%
Ki [24]: 2250 nM
Ki [25]: 7400 nM
inhibition in vivo at 1 mg/kg [26]: 100%
APTT [27]: 0.97 µM
ACT [28]: 12
Concentration to double activated clotting time [29]: 0.85 µM
Ki [30]: 433 nM
Ki [31]: 0.3 nM
Ki [32]: 3 nM
Selectivity [33]: > 10000
Selectivity [34]: 20
Selectivity [35]: > 10000
Selectivity [36]: > 10000
remaining at 20 µM [37]: 83%
CL (mL.min-1.kg-1) [38]: 5.9
APTT [39]: 0.23 µM
Cmax [40]: 2100 ng/mL
Selectivity [41]: 200
AUC [42]: 5150 ng·h/mL
AUC [43]: 7620 ng·h/mL

From ChEMBL document CHEMBL1144934, “Efficacious and orally bioavailable thrombin inhibitors based on a 2,5-thienylamidine at the P1 position: discovery of N-carboxymethyl-d-diphenylalanyl-l-prolyl[(5-amidino-2-thienyl)methyl]amide” (J Med Chem, 2003)
